Bounds are passed on as bounds.

A word on the IC50: it is the point on the concentration scale where inhibition reaches its midpoint. A high value points to weaker potency. One may read the inhibition as how much of the control response was suppressed.

For assay [1], the target named is C-C chemokine receptor type 2 (Homo sapiens, UniProt P41597). The assay can be described thus: Displacement of [125]MCP1 from CCR2 in human PBMCs. The gist of the method:
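Competition binding with 0.3 nM [125I]MCP-1 on human peripheral blood mononuclear cells at 23 °C. IC50 given as mean ± SD (n = 2) or mean ± SEM (n > 2). Single determinations are listed with n = 1.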

Assay [2] has as its target T1, C-C chemokine receptor type 1 (Homo sapiens) (UniProt P32246).
T1 sequence (whole entry): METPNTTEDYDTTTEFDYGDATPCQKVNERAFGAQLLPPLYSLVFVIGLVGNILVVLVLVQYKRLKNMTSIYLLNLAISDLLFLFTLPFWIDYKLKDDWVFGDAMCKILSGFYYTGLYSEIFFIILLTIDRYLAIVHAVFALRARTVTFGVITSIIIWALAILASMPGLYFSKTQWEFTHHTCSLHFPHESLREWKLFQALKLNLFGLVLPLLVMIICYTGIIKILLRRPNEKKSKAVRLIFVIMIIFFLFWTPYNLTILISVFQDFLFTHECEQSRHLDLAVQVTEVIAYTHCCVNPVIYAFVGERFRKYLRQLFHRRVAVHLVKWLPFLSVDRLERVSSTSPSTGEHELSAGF
The assay can be described thus: Inhibition of CCR1 at 10 uM.

Sequence of C-C chemokine receptor type 2 (P41597 whole entry): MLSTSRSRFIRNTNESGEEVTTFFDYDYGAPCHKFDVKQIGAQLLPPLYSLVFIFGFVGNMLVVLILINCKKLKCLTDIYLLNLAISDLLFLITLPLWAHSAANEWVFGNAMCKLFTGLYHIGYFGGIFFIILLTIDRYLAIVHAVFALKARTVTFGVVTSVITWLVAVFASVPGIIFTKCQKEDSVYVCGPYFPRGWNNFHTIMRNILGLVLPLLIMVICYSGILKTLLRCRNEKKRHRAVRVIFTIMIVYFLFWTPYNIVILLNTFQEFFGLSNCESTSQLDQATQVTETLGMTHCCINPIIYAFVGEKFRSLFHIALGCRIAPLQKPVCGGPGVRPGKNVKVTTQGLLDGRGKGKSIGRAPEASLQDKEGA

In the case of `CCc1ccccc1CNC[C@H](NC(=O)CNC(=O)c1cccc(C(F)(F)F)c1)C(=O)NC(C)(C)C`, the concentration for half-maximal inhibition (IC50) in assay [1] is 0.38 µM. The molecule also registered an inhibition in assay [2] of under 30%.

Consider `Cc1ccc(CNCC[C@H](NC(=O)CNC(=O)c2cccc(C(F)(F)F)c2)C(N)=O)c(C)c1`, for which the IC50 in assay [1] is 3 µM. The inhibition in assay [2] was under 30%.

For `Cc1ccc(CNC[C@@H](CO)NC(=O)CNC(=O)c2cccc(C(F)(F)F)c2)c(C)c1`, the half-inhibitory concentration (IC50) in assay [1] was 0.32 µM. This molecule also yielded an inhibition in assay [2] of under 30%.

`Cc1cc(Br)ccc1CNC[C@H](NC(=O)CNC(=O)c1cccc(C(F)(F)F)c1)C(=O)NC(C)(C)C` showed an IC50 in assay [1] of 0.16 µM. In assay [2], this molecule gave an inhibition of under 30%.

`Cc1ccc(CNC[C@@H](NC(=O)CNC(=O)c2cccc(C(F)(F)F)c2)C(N)=O)c(C)c1` registered an IC50 in assay [1] of 0.63 µM. In addition, in assay [2], the inhibition is under 30%.

In the case of `COC(=O)[C@H](CNCc1ccc(C)cc1C)NC(=O)CNC(=O)c1cccc(C(F)(F)F)c1`, in assay [1], the IC50 was 1.5 µM. In assay [2], this molecule registered an inhibition of under 30%.

In turn, `CCOC(=O)Nc1cc(C(=O)NCC(=O)N[C@@H](CNCc2ccc(C)cc2C)C(=O)NC(C)(C)C)cc(C(F)(F)F)c1` registered an IC50 in assay [1] of 0.31 µM. The inhibition in assay [2] was under 30%.

As to `Cc1ccc(CNC[C@H](NC(=O)CNC(=O)c2cccc(C(F)(F)F)c2)C(=O)O)c(C)c1`, in assay [1], the IC50 is 5.5 µM. The inhibition in assay [2] is under 30%.

`Cc1ccc(CNC[C@H](NC(=O)CNC(=O)c2cccc(C(F)(F)F)c2)C(=O)NC(C)(C)C)cc1N`: the IC50 in assay [1] amounted to 0.12 µM. In assay [2], this molecule gave an inhibition of under 30%.

For `COc1ccc(CNC[C@H](NC(=O)CNC(=O)c2cccc(C(F)(F)F)c2)C(=O)NC(C)(C)C)c(C)c1C`, the 50% inhibitory concentration (IC50) in assay [1] turned out to be 0.69 µM. This molecule returned an inhibition in assay [2] of under 30%.

Take `CN(C)c1ccc(CNC[C@H](NC(=O)CNC(=O)c2cccc(C(F)(F)F)c2)C(=O)NC(C)(C)C)cc1`: in assay [1], the IC50 was 0.43 µM. The molecule also gave an inhibition in assay [2] of under 30%.

For `Cc1ccc(CNC[C@H](NC(=O)CNC(=O)c2cccc(C(F)(F)F)c2)C(=O)N(C)C)c(C)c1`, the IC50 in assay [1] came out at 0.25 µM. The molecule further registered an inhibition in assay [2] of under 30%.

In turn, `C=CCNC(=O)[C@H](CNCc1ccc(C)cc1C)NC(=O)CNC(=O)c1cccc(C(F)(F)F)c1` displayed an IC50 in assay [1] of 0.2 µM. In assay [2], this molecule displayed an inhibition of under 30%.

As to `Cc1ccc(CNC[C@H](NC(=O)CNC(=O)c2cccc(SC(F)(F)F)c2)C(=O)NC(C)(C)C)c(C)c1`, in assay [1], the IC50 is 0.15 µM. In assay [2], this molecule gave an inhibition of under 30%.

In assay [1], `Cc1ccc(CNC[C@H](NC(=O)CNC(=O)c2cc(NCC(C)C)cc(C(F)(F)F)c2)C(=O)NC(C)(C)C)c(C)c1` displayed a 50% inhibitory concentration (IC50) of 0.13 µM. In assay [2], the inhibition was under 30%.

Molecule `Cc1cc(N(C)C)ccc1CNC[C@H](NC(=O)CNC(=O)c1cccc(C(F)(F)F)c1)C(=O)NC(C)(C)C` registered an IC50 in assay [1] of 0.036 µM. This molecule also registered an inhibition in assay [2] of under 30%.

In assay [1], `Cc1ccc(CNC[C@H](NC(=O)CNC(=O)c2cccc(C(F)(F)F)c2)C(=O)NC(C)(C)C)cc1` returned an IC50 of 0.75 µM. This molecule also returned an inhibition in assay [2] of under 30%.

In turn, `Cc1ccc(CNC[C@H](NC(=O)CNC(=O)c2cc(NCc3ccccc3)cc(C(F)(F)F)c2)C(=O)NC(C)(C)C)c(C)c1` registered an IC50 in assay [1] of 0.11 µM. The molecule further displayed an inhibition in assay [2] of under 30%.

`CC(C)(C)NC(=O)[C@H](CNCc1ccc(Br)cc1)NC(=O)CNC(=O)c1cccc(C(F)(F)F)c1` yielded an IC50 in assay [1] of 1.7 µM. Further, the inhibition in assay [2] was under 30%.

The molecule `Cc1ccc(CNC[C@H](NC(=O)CNC(=O)c2cccc(C(F)(F)C(F)(F)F)c2)C(=O)NC(C)(C)C)c(C)c1` had an IC50 in assay [1] of 0.065 µM. Moreover, the inhibition in assay [2] is under 30%.

In assay [1], `Cc1ccc(CNC[C@H](NC(=O)CNC(=O)c2cc(C(F)(F)F)ccc2NC(=O)OC(C)C)C(=O)NC(C)(C)C)c(C)c1` returned a 50% inhibitory concentration (IC50) of 0.065 µM. This molecule came in with an inhibition in assay [2] of under 30%.

On to `Cc1ccccc1CNC[C@H](NC(=O)CNC(=O)c1cccc(C(F)(F)F)c1)C(=O)NC(C)(C)C`, for which, in assay [1], the IC50 is 0.4 µM. The inhibition in assay [2] was under 30%.

In turn, `Cc1ccc(CNC[C@H](NC(=O)CNC(=O)c2cccc(C(F)(F)F)c2)C(=O)NC2CCCCC2)c(C)c1` yielded an IC50 in assay [1] of 0.15 µM. The molecule also registered an inhibition in assay [2] of under 30%.

Regarding `CC(C)(C)NC(=O)[C@H](CNCc1ccc(S(C)(=O)=O)cc1)NC(=O)CNC(=O)c1cccc(C(F)(F)F)c1`, the IC50 in assay [1] turned out to be 7.2 µM. The inhibition in assay [2] was under 30%.

With `Cc1ccc(CNC[C@H](NC(=O)CNC(=O)c2cccc(C(F)(F)F)c2)C(=O)NC2CCC2)c(C)c1`, in assay [1], the IC50 amounted to 0.097 µM. The inhibition in assay [2] is under 30%.

In assay [1], `Cc1ccc(CNC[C@H](NC(=O)CNC(=O)c2cccc(C(F)(F)F)c2)C(=O)Nc2ccccc2)c(C)c1` had an IC50 of 1.2 µM. In assay [2], this molecule came in with an inhibition of under 30%.

In assay [1], `Cc1ccc(CNC[C@H](NC(=O)CNC(=O)c2cccc(C(F)(F)F)c2)C(=O)NC(C)(C)CO)c(C)c1` registered an IC50 of 0.19 µM. For the same molecule, the inhibition in assay [2] is under 30%.

`Cc1ccc(CNC[C@H](NC(=O)CNC(=O)c2cccc(OC(F)(F)F)c2)C(=O)NC(C)(C)C)c(C)c1` registered an IC50 in assay [1] of 0.19 µM. In assay [2], the inhibition was under 30%.

In assay [1], `Cc1cc(C#N)ccc1CNC[C@H](NC(=O)CNC(=O)c1cccc(C(F)(F)F)c1)C(=O)NC(C)(C)C` yielded an IC50 of 0.9 µM. The same molecule had an inhibition in assay [2] of under 30%.

In the case of `Cc1ccc(CNC[C@H](NC(=O)CNC(=O)c2cccc(C(F)(F)F)c2)C(=O)NC2(C)CC2)c(C)c1`, the IC50 in assay [1] is 0.1 µM. The molecule also displayed an inhibition in assay [2] of under 30%.

Regarding `Cc1ccc(CNC[C@H](NC(=O)CNC(=O)c2cccc(C(F)(F)F)c2)C(=O)NC2CC2)c(C)c1`, the concentration for half-maximal inhibition (IC50) in assay [1] turned out to be 0.088 µM. In assay [2], this molecule registered an inhibition of under 30%.

Molecule `CCNC(=O)C(C)(CNCc1ccc(C)cc1C)NC(=O)CNC(=O)c1cc(C(F)(F)F)ccc1N` (racemic) registered a concentration for half-maximal inhibition (IC50) in assay [1] of 8.7 µM. Further, the inhibition in assay [2] is under 30%.

`COC(=O)[C@@H](CNCc1ccc(C)cc1C)NC(=O)CNC(=O)c1cccc(C(F)(F)F)c1` returned an IC50 in assay [1] of 1 µM. In addition, in assay [2], the inhibition is under 30%.

In turn, `Cc1ccc(CNC[C@H](NC(=O)CNC(=O)c2cc(OC(F)(F)F)ccc2N)C(=O)NC(C)(C)C)c(C)c1` came in with an IC50 in assay [1] of 0.028 µM. Moreover, the inhibition in assay [2] was under 30%.

`Cc1ccc(CNCC[C@H](NC(=O)CNC(=O)c2cccc(C(F)(F)F)c2)C(=O)NC(C)(C)C)c(C)c1` yielded a 50% inhibitory concentration (IC50) in assay [1] of 0.77 µM. The same molecule had an inhibition in assay [2] of under 30%.

As for `COc1ccc(CNC[C@H](NC(=O)CNC(=O)c2cccc(C(F)(F)F)c2)C(=O)NC(C)(C)C)cc1`, in assay [1], the IC50 was 1.1 µM. Moreover, the inhibition in assay [2] was under 30%.

In turn, `CCNC(=O)[C@@H](NC(=O)CNC(=O)c1cccc(C(F)(F)F)c1)[C@@H](C)NCc1ccc(C)cc1C` gave an IC50 in assay [1] of 0.13 µM. The inhibition in assay [2] was under 30%.

As for `Cc1ccc(CNC[C@H](NC(=O)CNC(=O)c2cccc(C(F)(F)F)c2)C(=O)N2CCOCC2)c(C)c1`, the IC50 in assay [1] came to 0.49 µM. This molecule displayed an inhibition in assay [2] of under 30%.

On to `Cc1ccc(CNC[C@H](NC(=O)CNC(=O)c2cccc(C(F)(F)F)c2)C(=O)N2CCCC2)c(C)c1`, for which, in assay [1], the IC50 worked out at 0.26 µM. Also, in assay [2], the inhibition was under 30%.

As to `Cc1ccc(CNC[C@H](NC(=O)CNC(=O)c2cccc(C(F)(F)F)c2)C(=O)NCc2ccccc2)c(C)c1`, the IC50 in assay [1] amounted to 7 µM. Besides, the inhibition in assay [2] was under 30%.

`CNC(=O)[C@H](CNCc1ccc(C)cc1C)NC(=O)CNC(=O)c1cccc(C(F)(F)F)c1` yielded a half-inhibitory concentration (IC50) in assay [1] of 0.23 µM. Moreover, the inhibition in assay [2] is under 30%.

The values above are taken from ChEMBL document CHEMBL1139795, “Capped diaminopropionamide-glycine dipeptides are inhibitors of CC chemokine receptor 2 (CCR2)” (Bioorg Med Chem Lett, 2007).
